Data reported in ChEMBL document CHEMBL4118097, “Selective Inhibitors of Dual Leucine Zipper Kinase (DLK, MAP3K12) with Activity in a Model of Alzheimer's Disease” (J Med Chem, 2017).

Tests used:
[1] = target: Dual specificity tyrosine-phosphorylation-regulated kinase 1A (Homo sapiens) (UniProt Q13627); assay: Inhibition of full length recombinant GST-tagged human DYRK1A expressed in baculovirus expression system at 1 uM by FRET assay relative to control
[2] = target: Casein kinase I isoform gamma-1 (Homo sapiens) (UniProt Q9HCP0); assay: Inhibition of CK1gamma1 (unknown origin) at 1 uM by FRET assay relative to control
[3] = target: CDK8/Cyclin C (Homo sapiens) (UniProt P49336+P24863); assay: Inhibition of recombinant full length His-tagged human CDK8/CyclinC expressed in baculovirus expression system at 1 uM by FRET assay relative to control
[4] = target: Calcium/calmodulin-dependent protein kinase type 1D (Homo sapiens) (UniProt Q8IU85); assay: Inhibition of CaMK1delta (unknown origin) at 1 uM by FRET assay relative to control
[5] = target: Serine/threonine-protein kinase B-raf (Homo sapiens) (UniProt P15056); assay: Inhibition of B-Raf (unknown origin) at 1 uM by FRET assay relative to control
[6] = target: Tyrosine-protein kinase Blk (Homo sapiens) (UniProt P51451); assay: Inhibition of recombinant full length His-tagged human Blk cytoplasmic domain expressed in Baculovirus expression system at 1 uM by FRET assay relative to control
[7] = target: Mitogen-activated protein kinase kinase kinase 5 (Homo sapiens) (UniProt Q99683); assay: Inhibition of recombinant full length GST-tagged human ASK1 expressed in baculovirus expression system at 1 uM by FRET assay relative to control
How it was run: (§1)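 Single-concentration screen at 1 μM in Life Technologies SelectScreen, across a 220-kinase panel. Z′-LYTE format measures phosphorylation of a labeled peptide by FRET. Results are reported as percent inhibition.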

[8] = target: Mitogen-activated protein kinase 8 (Homo sapiens, UniProt P45983); assay: Inhibition of recombinant full length His-tagged human JNK1alpha1 expressed in baculovirus expression system at 1 uM by FRET assay relative to control
[9] = target: Receptor-type tyrosine-protein kinase FLT3 (Homo sapiens) (UniProt P36888); assay: Inhibition of recombinant His-tagged human FLT3 cytoplasmic domain expressed in baculovirus expression system at 1 uM by FRET assay relative to control
How it was run: (§2)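 Single-point screen at 1 μM compound in a 220-kinase panel run by Life Technologies (SelectScreen). Z′-LYTE format: phosphorylation of a labeled peptide substrate read by FRET. Values are reported as percent inhibition.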

[10] = target: Protein kinase C delta type (Homo sapiens) (UniProt Q05655); assay: Inhibition of recombinant full length human PKCdelta expressed in baculovirus expression system at 1 uM by FRET assay relative to control
[11] = target: Phosphorylase b kinase gamma catalytic chain, skeletal muscle/heart isoform (Homo sapiens) (UniProt Q16816); assay: Inhibition of recombinant full length GST-tagged human PHKgamma1 expressed in baculovirus expression system at 1 uM by FRET assay relative to control; how it was run: as §1
[12] = target: Platelet-derived growth factor receptor alpha (Homo sapiens) (UniProt P16234); assay: Inhibition of recombinant GST-tagged human PDGFRalpha cytoplasmic domain expressed in baculovirus expression system at 1 uM by FRET assay relative to control; how it was run: as §2
[13] = target: PAS domain-containing serine/threonine-protein kinase (Homo sapiens) (UniProt Q96RG2); assay: Inhibition of recombinant GST-tagged human PASK catalytic domain expressed in baculovirus expression system at 1 uM by FRET assay relative to control; how it was run: as §2
[14] = target: Serine/threonine-protein kinase PAK 6 (Homo sapiens) (UniProt Q9NQU5); assay: Inhibition of recombinant full length His-tagged human PAK6 expressed in baculovirus expression system at 1 uM by FRET assay relative to control
[15] = target: Serine/threonine-protein kinase PAK 3 (Homo sapiens) (UniProt O75914); assay: Inhibition of recombinant full length His-tagged human PAK3 expressed in baculovirus expression system at 1 uM by FRET assay relative to control
[16] = target: Serine/threonine-protein kinase NLK (Homo sapiens) (UniProt Q9UBE8); assay: Inhibition of recombinant full length GST-tagged human NLK expressed in baculovirus expression system at 1 uM by FRET assay relative to control; how it was run: as §1
[17] = target: Serine/threonine-protein kinase Nek1 (Homo sapiens) (UniProt Q96PY6); assay: Inhibition of recombinant full length GST-tagged human NEK1 expressed in baculovirus expression system at 1 uM by FRET assay relative to control; how it was run: as §1
[18] = target: Mitogen-activated protein kinase kinase kinase 10 (Homo sapiens, UniProt Q02779); assay: Inhibition of recombinant human full length GST-tagged MLK2 expressed in baculovirus at 1 uM by FRET assay relative to control
[19] = target: Mitogen-activated protein kinase kinase kinase 9 (Homo sapiens, UniProt P80192); assay: Inhibition of recombinant human GST-tagged MLK1 expressed in baculovirus at 1 uM by FRET assay relative to control
[20] = target: Tyrosine-protein kinase TXK (Homo sapiens) (UniProt P42681); assay: Inhibition of recombinant N-terminal GST-tagged human TXK (260 to 527 residues) expressed in baculovirus expression system at 1 uM by FRET assay relative to control; how it was run: as §1
[21] = target: Proto-oncogene tyrosine-protein kinase Src (Homo sapiens) (UniProt P12931); assay: Inhibition of recombinant full length C-terminal His-tagged human Src cytoplasmic domain expressed in baculovirus expression system at 1 uM by FRET assay relative to control; how it was run: as §1
[22] = target: Serine/threonine-protein kinase Sgk3 (Homo sapiens) (UniProt Q96BR1); assay: Inhibition of recombinant full length GST-tagged human SGK3 catalytic domain (87 to 496 residues) expressed in baculovirus expression system at 1 uM by FRET assay relative to control; how it was run: as §1
[23] = target: Serine/threonine-protein kinase N1 (Homo sapiens) (UniProt Q16512); assay: Inhibition of full length recombinant GST-tagged human PRK1 expressed in baculovirus expression system at 1 uM by FRET assay relative to control
[24] = target: Beta-1 adrenergic receptor (Homo sapiens) (UniProt P08588); assay: Binding affinity to recombinant human beta1 adrenergic receptor at 10 uM relative to control
How it was run: (§3)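 Broad radioligand-binding and enzyme screening panel covering 42 targets (biogenic amine and neuropeptide receptors, ion channels, neurotransmitter transporters, acetylcholinesterase). Single test concentration of 10 μM. Results expressed as binding relative to control, with a hit defined as >50% of control.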

Homo sapiens [25] = species on record: Homo sapiens; assay: Binding affinity to BZD receptor (unknown origin) at 10 uM relative to control; how it was run: as §3
[26] = target: Muscarinic acetylcholine receptor M1 (Homo sapiens) (UniProt P11229); assay: Binding affinity to recombinant human M1 acetylcholine receptor at 10 uM relative to control; how it was run: as §3
[27] = target: 5-hydroxytryptamine receptor 3A (Homo sapiens) (UniProt P46098); assay: Binding affinity to 5HT3 receptor (unknown origin) receptor at 10 uM relative to control; how it was run: as §3
Homo sapiens [28] = species on record: Homo sapiens; assay: Binding affinity to GABA-gated chloride channel (unknown origin) receptor at 10 uM relative to control; how it was run: as §3
[29] = target: Sodium-dependent dopamine transporter (Homo sapiens) (UniProt Q01959); assay: Binding affinity to recombinant human dopamine transporter at 10 uM relative to control; how it was run: as §3

Sequence of Serine/threonine-protein kinase Nek1 (Homo sapiens) (Q96PY6 whole entry): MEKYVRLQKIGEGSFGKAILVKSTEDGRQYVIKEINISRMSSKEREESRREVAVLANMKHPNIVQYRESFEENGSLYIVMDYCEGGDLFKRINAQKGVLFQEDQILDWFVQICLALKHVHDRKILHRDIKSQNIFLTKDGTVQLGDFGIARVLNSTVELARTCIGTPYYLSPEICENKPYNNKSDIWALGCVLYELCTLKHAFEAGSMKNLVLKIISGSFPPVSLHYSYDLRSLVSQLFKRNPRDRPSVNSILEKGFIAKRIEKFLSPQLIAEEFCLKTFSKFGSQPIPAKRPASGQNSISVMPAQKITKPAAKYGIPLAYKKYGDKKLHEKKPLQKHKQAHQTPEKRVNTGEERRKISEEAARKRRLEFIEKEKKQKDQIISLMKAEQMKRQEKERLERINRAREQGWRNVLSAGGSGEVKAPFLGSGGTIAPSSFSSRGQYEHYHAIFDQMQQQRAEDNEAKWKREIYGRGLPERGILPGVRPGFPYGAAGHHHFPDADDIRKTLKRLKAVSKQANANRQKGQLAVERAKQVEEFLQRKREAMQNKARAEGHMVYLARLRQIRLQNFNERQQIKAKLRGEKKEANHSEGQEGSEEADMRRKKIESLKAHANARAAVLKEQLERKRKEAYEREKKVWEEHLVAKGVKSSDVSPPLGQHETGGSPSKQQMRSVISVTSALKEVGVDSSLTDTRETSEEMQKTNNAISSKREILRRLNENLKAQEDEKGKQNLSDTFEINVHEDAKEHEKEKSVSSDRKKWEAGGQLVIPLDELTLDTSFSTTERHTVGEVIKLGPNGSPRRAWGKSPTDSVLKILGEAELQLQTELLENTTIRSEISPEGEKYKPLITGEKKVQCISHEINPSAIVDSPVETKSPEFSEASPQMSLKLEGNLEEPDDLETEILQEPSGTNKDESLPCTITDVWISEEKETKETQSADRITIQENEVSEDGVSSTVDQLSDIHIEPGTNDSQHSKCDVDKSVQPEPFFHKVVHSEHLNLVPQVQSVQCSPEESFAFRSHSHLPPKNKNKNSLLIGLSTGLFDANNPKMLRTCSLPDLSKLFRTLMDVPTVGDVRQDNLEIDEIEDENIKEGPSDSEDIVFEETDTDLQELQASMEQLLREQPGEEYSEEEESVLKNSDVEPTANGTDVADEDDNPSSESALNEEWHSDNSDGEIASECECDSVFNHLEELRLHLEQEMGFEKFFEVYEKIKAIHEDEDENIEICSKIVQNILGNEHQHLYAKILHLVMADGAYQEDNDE
Sequence of Serine/threonine-protein kinase NLK (Homo sapiens) (Q9UBE8 whole entry): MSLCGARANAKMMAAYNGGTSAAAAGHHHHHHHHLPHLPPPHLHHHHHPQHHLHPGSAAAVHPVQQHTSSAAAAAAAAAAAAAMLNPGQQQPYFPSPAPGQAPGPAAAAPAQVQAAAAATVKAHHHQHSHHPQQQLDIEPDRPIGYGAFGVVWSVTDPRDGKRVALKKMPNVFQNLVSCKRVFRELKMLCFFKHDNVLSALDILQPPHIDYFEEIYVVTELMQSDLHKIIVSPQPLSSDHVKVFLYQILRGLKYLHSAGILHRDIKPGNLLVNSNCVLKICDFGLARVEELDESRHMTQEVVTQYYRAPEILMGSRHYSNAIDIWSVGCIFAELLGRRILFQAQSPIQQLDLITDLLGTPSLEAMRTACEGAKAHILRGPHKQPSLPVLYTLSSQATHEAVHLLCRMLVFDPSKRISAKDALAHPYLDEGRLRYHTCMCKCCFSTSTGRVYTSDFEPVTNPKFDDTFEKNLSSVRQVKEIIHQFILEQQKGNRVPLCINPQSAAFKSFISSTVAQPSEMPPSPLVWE
Sequence of Mitogen-activated protein kinase kinase kinase 5 (Homo sapiens) (Q99683 whole entry): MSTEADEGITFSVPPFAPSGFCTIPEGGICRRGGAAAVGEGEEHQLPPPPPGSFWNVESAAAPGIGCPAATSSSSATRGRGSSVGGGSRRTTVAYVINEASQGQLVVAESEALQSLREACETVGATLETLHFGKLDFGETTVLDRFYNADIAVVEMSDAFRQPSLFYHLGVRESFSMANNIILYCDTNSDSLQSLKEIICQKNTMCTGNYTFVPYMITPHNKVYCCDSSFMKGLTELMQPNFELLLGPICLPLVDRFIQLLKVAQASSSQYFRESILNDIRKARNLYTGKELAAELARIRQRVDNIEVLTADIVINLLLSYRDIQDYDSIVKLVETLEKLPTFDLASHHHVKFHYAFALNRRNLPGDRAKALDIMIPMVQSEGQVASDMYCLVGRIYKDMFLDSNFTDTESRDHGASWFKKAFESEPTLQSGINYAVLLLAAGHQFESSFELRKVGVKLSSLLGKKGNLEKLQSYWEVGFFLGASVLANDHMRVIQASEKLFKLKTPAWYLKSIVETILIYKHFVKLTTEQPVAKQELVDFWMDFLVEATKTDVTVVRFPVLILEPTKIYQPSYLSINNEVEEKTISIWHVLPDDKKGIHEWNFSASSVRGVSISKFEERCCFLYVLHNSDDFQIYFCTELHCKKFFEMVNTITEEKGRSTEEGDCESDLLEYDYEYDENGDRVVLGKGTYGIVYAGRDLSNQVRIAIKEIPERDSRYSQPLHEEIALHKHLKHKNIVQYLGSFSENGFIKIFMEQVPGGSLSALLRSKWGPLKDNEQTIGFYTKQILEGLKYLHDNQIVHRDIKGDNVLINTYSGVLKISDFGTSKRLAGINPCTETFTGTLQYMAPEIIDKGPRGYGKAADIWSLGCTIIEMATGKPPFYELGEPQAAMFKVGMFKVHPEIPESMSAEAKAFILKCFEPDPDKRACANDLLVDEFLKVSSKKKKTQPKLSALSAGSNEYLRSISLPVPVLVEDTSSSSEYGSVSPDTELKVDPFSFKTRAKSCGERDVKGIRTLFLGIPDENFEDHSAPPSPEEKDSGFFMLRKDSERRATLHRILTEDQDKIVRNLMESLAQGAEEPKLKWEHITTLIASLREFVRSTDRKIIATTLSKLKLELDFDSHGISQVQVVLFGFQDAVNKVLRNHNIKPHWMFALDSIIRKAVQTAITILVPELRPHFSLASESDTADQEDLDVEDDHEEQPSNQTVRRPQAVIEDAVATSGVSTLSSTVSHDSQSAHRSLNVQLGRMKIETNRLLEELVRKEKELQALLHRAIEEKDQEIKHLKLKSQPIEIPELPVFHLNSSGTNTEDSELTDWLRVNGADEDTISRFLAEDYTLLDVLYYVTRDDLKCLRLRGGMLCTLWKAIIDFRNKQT
Sequence of Serine/threonine-protein kinase Sgk3 (Homo sapiens) (Q96BR1 whole entry, the tested form may be a part): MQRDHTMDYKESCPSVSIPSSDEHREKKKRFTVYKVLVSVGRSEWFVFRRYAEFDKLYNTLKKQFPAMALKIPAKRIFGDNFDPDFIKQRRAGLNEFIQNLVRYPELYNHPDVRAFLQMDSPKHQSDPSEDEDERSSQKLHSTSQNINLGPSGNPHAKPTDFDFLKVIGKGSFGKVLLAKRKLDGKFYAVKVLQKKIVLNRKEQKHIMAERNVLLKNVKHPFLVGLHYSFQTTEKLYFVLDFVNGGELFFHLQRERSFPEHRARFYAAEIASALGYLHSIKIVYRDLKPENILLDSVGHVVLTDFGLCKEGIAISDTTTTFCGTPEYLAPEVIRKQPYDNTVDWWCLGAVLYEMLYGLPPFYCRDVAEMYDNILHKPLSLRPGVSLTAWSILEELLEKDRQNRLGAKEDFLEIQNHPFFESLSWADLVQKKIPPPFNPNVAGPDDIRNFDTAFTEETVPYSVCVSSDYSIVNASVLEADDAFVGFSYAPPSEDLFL
Sequence of Platelet-derived growth factor receptor alpha (Homo sapiens) (P16234 whole entry, the tested form may be a part): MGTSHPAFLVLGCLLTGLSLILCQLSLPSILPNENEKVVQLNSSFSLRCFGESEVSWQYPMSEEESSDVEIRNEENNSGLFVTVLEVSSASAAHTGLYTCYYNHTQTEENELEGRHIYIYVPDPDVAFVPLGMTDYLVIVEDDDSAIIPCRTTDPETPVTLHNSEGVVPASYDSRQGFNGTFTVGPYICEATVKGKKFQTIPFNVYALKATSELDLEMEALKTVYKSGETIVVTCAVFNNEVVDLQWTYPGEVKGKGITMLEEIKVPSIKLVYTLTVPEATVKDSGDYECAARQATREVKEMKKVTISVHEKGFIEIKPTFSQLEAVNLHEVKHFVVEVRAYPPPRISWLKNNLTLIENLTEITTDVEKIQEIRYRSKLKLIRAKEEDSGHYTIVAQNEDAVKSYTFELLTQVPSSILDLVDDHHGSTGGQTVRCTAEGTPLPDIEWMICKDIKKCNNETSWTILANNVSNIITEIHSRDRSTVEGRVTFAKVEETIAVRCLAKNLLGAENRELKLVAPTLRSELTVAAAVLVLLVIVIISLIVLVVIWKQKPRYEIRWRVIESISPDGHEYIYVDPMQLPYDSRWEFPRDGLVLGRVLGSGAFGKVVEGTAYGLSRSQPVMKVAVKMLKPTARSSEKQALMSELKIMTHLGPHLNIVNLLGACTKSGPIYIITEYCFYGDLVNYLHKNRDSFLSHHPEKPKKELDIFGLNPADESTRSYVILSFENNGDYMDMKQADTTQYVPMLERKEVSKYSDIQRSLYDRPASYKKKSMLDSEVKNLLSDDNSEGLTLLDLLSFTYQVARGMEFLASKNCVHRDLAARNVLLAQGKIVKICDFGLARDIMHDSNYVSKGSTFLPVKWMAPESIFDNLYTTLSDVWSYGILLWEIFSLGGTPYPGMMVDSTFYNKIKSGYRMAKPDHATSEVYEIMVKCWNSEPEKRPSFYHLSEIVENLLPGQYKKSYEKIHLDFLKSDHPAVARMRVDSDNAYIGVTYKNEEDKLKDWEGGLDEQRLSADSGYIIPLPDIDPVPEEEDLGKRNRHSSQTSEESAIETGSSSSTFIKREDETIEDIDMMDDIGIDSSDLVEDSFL

| Structure (SMILES) | inhibition [1] | inhibition [2] | inhibition [3] | inhibition [4] | inhibition [5] | inhibition [6] | inhibition [7] | inhibition [8] | inhibition [9] | inhibition [10] | inhibition [11] | inhibition [12] | inhibition [13] | inhibition [14] | inhibition [15] | inhibition [16] | inhibition [17] | inhibition [18] | inhibition [19] | inhibition [20] | also measured |
| --- | --- | --- | --- | --- | --- | --- | --- | --- | --- | --- | --- | --- | --- | --- | --- | --- | --- | --- | --- | --- | --- |
| CC(C)n1nc(-c2cnc(N)c(OC(F)(F)F)c2)cc1[C@H]1[C@@H]2CN(C3COC3)C[C@@H]21 | 7% | 8.4% | 9.9% | 2.8% | 3.7% | 5.3% | -5.3% | 9.1% | 52.5% | 0.9% | 4% | 7.1% | -0.6% | 4.8% | 3.6% | -4.5% | 5.7% | 10.9% | -7.2% | 4.7% | inhibition [21]: 23.8%; inhibition [22]: 6.1%; inhibition [23]: 5.3%; Activity [24]: > 50%; Activity (Homo sapiens [25]): > 50%; Activity [26]: > 50%; Activity [27]: > 50%; Activity (Homo sapiens [28]): > 50%; Activity [29]: > 50% |
| Nc1ncc(-c2cc([C@H]3[C@@H]4CN(C5COC5)C[C@@H]43)n(CC3CC3)n2)cc1C(F)(F)F | 3.9% | 2% | 2.4% | 11.1% | 1.8% | 27.4% | 3.1% | 1.5% | 66.5% | -0.7% | 3% | 11.1% | 4.5% | 5.1% | 17.2% | -4.7% | 3.6% | 13.2% | 28.5% | 25.6% | inhibition [21]: 22%; inhibition [22]: -0.1%; inhibition [23]: -8%; Activity [24]: > 50%; Activity (Homo sapiens [25]): > 50%; Activity [26]: > 50%; Activity [27]: > 50%; Activity (Homo sapiens [28]): > 50%; Activity [29]: > 50% |
